According to ChEMBL document CHEMBL5214894, “Biosynthetic Interrogation of Soil Metagenomes Reveals Metamarin, an Uncommon Cyclomarin Congener with Activity against Mycobacterium tuberculosis” (J Nat Prod, 2021):
In brackets after ≈: the same amount, converted by molar mass. Activity calls are given as the source filed them. The calls are words filed in the database; no cut-off is given here.

Columns and labels:
[1] = system: Mycolicibacterium smegmatis; test: Antibacterial activity against Mycobacterium smegmatis mc2 155 assessed as bacterial growth inhibition incubated for 48 hrs Alamar blue staining based assay; format: functional
Procedure, shortened: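 Culture grown 48 h at 37 °C, shaken in 7H9 with 0.2% glucose, 0.2% glycerol and 0.05% tyloxapol, then diluted to OD600 0.005. Added 1:1 to 2-fold serial dilutions, final 128 to 0.5 μg/mL. Rifampicin control. Static 48 h at 37 °C, then Alamar Blue for 24 h more. Wells staying blue by eye counted as inhibitory.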

Micrococcus luteus = test: Antibacterial activity against Micrococcus luteus NRRL B-1018 assessed as inhibition of bacterial growth incubated for 16 hrs by broth micro dilution analysis; format: functional
Procedure, shortened: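 Broth microdilution in LB, triplicate. Overnight culture diluted 5000-fold; 100 μL added to 100 μL LB holding 2-fold serial dilutions, final 128 to 0.5 μg/mL. Rifampicin control. Static incubation at 37 °C for 16 h. MIC taken as the lowest concentration with no visible growth.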

[2] = biological target: ATP-dependent Clp protease ATP-binding subunit ClpC1 (Mycobacterium tuberculosis) (UniProt P9WPC9); test: Induction of Mycobacterium tuberculosis H37Rv CIpc1 ATPase activity expressed in Escherichia coli BL21 (DE3) cells at 10 uM incubated for 1 hr by Biomol Green Reagent based assay
Procedure, shortened: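 His-tagged ClpC1, cloned from H37Rv DNA into pET28c and purified by Ni-NTA. Assay in 100 mM Tris, 200 mM KCl, 8 mM MgCl2, pH 7.5, with 1 μM ClpC1 and 100 μM ATP. Compound in DMSO at 0.1, 1.0 and 10 μM final. Incubated 1 h at 37 °C. Released phosphate detected with BIOMOL Green at OD620. Three independent experiments.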

[3] = system: Mycobacterium tuberculosis; test: Antimycobacterial activity against Mycobacterium tuberculosis H37Rv assessed as bacterial growth inhibition incubated for 6 days by Alamar blue staining based assay; format: functional; settings: 144 h, time 6 day
Procedure, shortened: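 Strains passaged at 37 °C in 7H9 with OADC, 0.2% glycerol and 0.02% tyloxapol to OD600 0.5–0.7, then diluted to OD600 0.005. Final test range 5 to 0.009 μg/mL. Rifampicin control. Incubated 6 days at 37 °C with 5% CO2. Tween 80 and Alamar Blue then added for 24 h. Absorbance read at 570 nm, normalized to 600 nm.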

[4] = system: Mycobacterium tuberculosis; test: Induction of Mycobacterium tuberculosis CIpc1/P1/P2 proteolytic activity at 0.1 to 10 uM incubated upto 45 mins by FITC-casein fluorescence based assay; settings: dose 0.1-10 µM
Procedure, shortened: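 FITC-casein 0.3 μM degraded by 1 μM ClpC1 with 2 μM ClpP1/P2 and 2 mM ATP. Buffer 100 mM Tris, 200 mM KCl, 8 mM MgCl2, pH 7.5. Compound in DMSO at 0.1, 1.0 and 10 μM. Change in fluorescence tracked relative to initial, which was set to 100. Triplicate.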

ATP-dependent Clp protease ATP-binding subunit ClpC1 (Mycobacterium tuberculosis), sequence (P9WPC9 whole entry): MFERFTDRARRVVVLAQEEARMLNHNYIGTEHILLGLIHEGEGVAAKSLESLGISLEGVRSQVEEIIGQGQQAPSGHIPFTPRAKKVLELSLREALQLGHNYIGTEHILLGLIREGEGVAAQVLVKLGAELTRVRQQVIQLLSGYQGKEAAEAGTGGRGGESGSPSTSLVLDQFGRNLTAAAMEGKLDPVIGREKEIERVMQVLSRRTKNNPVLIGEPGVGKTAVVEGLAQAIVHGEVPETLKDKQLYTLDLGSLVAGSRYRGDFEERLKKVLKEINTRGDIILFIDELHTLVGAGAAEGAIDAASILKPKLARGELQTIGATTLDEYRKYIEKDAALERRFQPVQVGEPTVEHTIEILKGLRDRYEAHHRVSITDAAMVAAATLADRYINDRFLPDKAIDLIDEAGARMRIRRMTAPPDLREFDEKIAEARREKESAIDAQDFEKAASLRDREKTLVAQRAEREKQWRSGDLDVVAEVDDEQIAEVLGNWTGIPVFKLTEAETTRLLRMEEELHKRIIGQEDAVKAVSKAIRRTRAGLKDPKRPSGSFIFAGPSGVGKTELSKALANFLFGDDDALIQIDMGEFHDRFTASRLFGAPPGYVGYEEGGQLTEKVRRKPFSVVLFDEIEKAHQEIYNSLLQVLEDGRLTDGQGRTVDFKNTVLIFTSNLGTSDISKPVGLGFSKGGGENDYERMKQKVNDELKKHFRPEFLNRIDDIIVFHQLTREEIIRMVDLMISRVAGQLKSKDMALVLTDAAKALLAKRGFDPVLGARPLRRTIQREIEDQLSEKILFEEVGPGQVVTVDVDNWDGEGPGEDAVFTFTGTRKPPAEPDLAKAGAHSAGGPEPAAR

In the case of C=CC(C)(C)n1cc(C(O)C2NC(=O)[C@H](C(C)C)NC(=O)[C@H](CC(C)C)N(C)C(=O)[C@H](C(C)C)NC(=O)C(C(OC)c3ccccc3)NC(=O)[C@H](C(C)C)NC(=O)C(CC(C)CO)N(C)C2=O)c2ccccc21 (stereo not given in full), the MIC [1] is reported as 16 µg/mL (≈ 15.8 µM), the MIC (Micrococcus luteus) is reported as 8 µg/mL (≈ 7.88 µM) and the Activity [2] is reported as “Active”. For the same compound, the MIC [3] was 0.16 µg/mL (≈ 0.158 µM) and the Activity [4] was “Active”.
